Most compounds without a hit are left out; they make up all but 6.3% or so of the library.
M1 agonist: M1 muscarinic receptor agonists, primary screen, CHO-M1 cells, Fluo-4 calcium, agonist mode; Fluo-4 calcium fluorescence; stronger effect = higher value; B-score at 10 µM; actives 3% (n = 64,000);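 active = fluorescence rise, raw or as B-score row- and column-corrected plate score, outside the 99.7% band of its plate's samples, either direction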
SF-1 act: activators of human SF-1, primary screen, cell-based, CHO-K1, Gal4-SF-1 LBD, luciferase luminescence; CHO-K1 Gal4-SF-1 LBD luciferase reporter; % increase over DMSO SF-1-specific signal; activation, % at 10 µM; actives 1.9% (n = 65,000); AID 522, 2006;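 active = activation above the mean activation of all tested compounds plus 3 SD, cut at about 50% in these data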
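Material: Transient Gal4-SF-1 LBD reporter, CHO-K1 | Input: 4,000 cells/well | Dosing: One dose, 10 µM compound, 1% DMSO | Incubation: 20 h compound treatment, 37 °C | Detection: SteadyLite luciferase luminescence | Evaluation: Percent activation relative to DMSO median and mock-transfected background | Benchmarks: DMSO-treated SF-1-transfected cells as negative, DMSO-treated mock-transfected cells lacking SF-1 as background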
M1 antagonist: antagonists of rat M1 muscarinic receptor; CHO-M1 cells, Fluo-4 calcium, ACh EC80 antagonist mode; stronger effect = lower value; B-score at 10 µM; actives 3.4% (n = 64,000); AID 628, 2007;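 active = calcium fluorescence response, raw or row-and-column corrected B-score, differing from the plate sample mean either way at a set confidence level, mostly lower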
Target sequence (P08482 whole entry, looked up): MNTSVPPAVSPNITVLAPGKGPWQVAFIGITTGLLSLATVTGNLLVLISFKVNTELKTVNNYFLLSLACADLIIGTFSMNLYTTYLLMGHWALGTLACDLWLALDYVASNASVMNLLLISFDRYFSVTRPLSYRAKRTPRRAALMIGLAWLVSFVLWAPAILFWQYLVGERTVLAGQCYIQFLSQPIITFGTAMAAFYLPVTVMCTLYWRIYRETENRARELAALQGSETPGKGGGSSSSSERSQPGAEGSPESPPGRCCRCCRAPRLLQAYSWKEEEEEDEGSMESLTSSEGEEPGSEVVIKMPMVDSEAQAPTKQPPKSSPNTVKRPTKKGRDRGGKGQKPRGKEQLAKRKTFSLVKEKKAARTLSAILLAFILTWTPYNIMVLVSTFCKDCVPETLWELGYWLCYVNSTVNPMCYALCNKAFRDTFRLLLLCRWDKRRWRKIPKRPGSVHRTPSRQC
RORa activator: activators of orphan receptor RORA, primary screen, cell-based, luminescence | CHO-K1 Gal4-RORA LBD luciferase reporter; percent increase over mock-subtracted basal signal | activation, % at 10 µM | actives 1.5% (n = 65,000);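 active = activation above the mean of all tested compounds plus 3 SD, cut at about 49% in these data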;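 also: 0% = DMSO-treated RORA cells and 100% = added signal equal to DMSO minus mock-transfected cells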
MT1-MMP txn act: MT1-MMP promoter reporter activation – cell-based, luciferase luminescence, primary screen | HT1080 MT1-MMP promoter luciferase reporter, overnight; stronger effect = higher value | actives 0.16% (n = 86,000) | AID 750, 2007 | activation factor at 10 µM;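 active = activation factor of at least 2 for MT1-MMP transcription at 10 µM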
M1 ag confirm: rat M1 muscarinic receptor agonists, confirmation, CHO-M1 cells, Fluo-4 calcium, duplicate retest; fluorescence change (max-min) at 10 µM; actives 19% (n = 1,700); Fluo-4 calcium fluorescence, agonist mode; actives lie on both sides; AID 1488, 2009; shares compounds with M1 agonist;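 active = fluorescence change differs from the solvent-only DMSO control mean at a set confidence level in both duplicate runs; inconclusive = differs from solvent-only control mean in just one of two runs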;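 also: an EC20 dose of acetylcholine follows compound addition during the same imaging run; raw fluorescence intensity difference in instrument units with no normalization to controls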
M4 ag counter: agonist activity at rat M4 receptor, confirmation, counter-screen for M1 allosteric modulator project, cell-based, agonist mode | CHO M4/Gqi5 cells, Fluo-4 calcium fluorescence; actives lie on both sides | fluorescence change (max-min) at 10 µM | actives 9% (n = 1,700) | AID 1741, 2009 | shares compounds with M1 agonist;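 active = fluorescence change differing from the plate's solvent-only control wells at 99.7% confidence in both duplicates, whether higher or lower; inconclusive = differs from solvent controls in only one of two duplicates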
* marks the source's active call; other numbers are inactive results; u = inconclusive; x = no result shown.

SMILES | M1 agonist | SF-1 act | M1 antagonist | RORa activator | MT1-MMP txn act | M1 ag confirm | M4 ag counter
CCOC(=O)c1cnc2scnn2c1=O | -0.03 | -3 | -0.14 | -11 | 1.2 | x | x
CN(C)c1oc(-c2ccccc2F)nc1C#N | 8.3* | -1 | -1.1 | -4 | 1.1 | -14 | -45
CCOc1ncccc1C(=O)Nc1ccc2c(C)cc(=O)oc2c1 | 13* | 6 | 0.44 | -15 | 1.2 | u | u
CC1(C)CCN(Cc2ccccc2)C1CC#N (configuration not stated) | 0.4 | 0 | -0.061 | -19 | 1.1 | x | x
CC(=Nc1ccc(C)c(C)c1)C1=C(O)CSC1=O | -0.26 | 26 | -0.55 | 45 | 1.4 | x | x
CCN1CCN(Cc2ccc(NC(=O)Nc3ccc(OC)cc3)cc2)CC1 | -0.64 | 36 | -1.2 | 31 | 1.3 | x | x
CC(C(=O)NCC1CCCO1)n1cccc1C(=O)c1ccccc1 (configuration not stated) | 21* | -19 | 2.3* | -11 | 1 | -10 | u
CCC(=O)N1CCc2cc(S(=O)(=O)NCCCN(CC)Cc3ccccc3)ccc21 | 0.45 | 4 | -1.1 | 1 | x | x | x
COc1ccc(-c2csc(N(CC3CCCO3)C(=O)c3cccs3)n2)cc1 (configuration not stated) | -0.36 | 41 | 0.29 | 39 | 1.9 | x | x
Cn1c(=O)c2nc(NCc3ccccc3)cnc2n(C)c1=O | 10* | 4 | 1.3 | -6 | 1 | 203* | 166*
COc1cc(C2CC(=O)c3c([nH]c(C(=O)OCCOC(C)C)c3C)C2)cc(OC)c1OC (configuration not stated) | 3.2* | -34 | 0.22 | -25 | 1.1 | -33* | -20
Cc1cccc2cc(C(c3nnnn3Cc3ccccc3)N3CCN(c4ccccc4)CC3)c(=O)[nH]c12 (configuration not stated) | 6.4* | 12 | 0.15 | -16 | 1 | u | u
COCCNC(=O)c1ccccc1NC(=O)c1ccc(OC)c(OC)c1 | 31* | 0 | 0.68 | -4 | 1.3 | -31* | -94*
CCCCOC(=O)Cn1c(=O)c2c(nc(Br)n2Cc2ccccc2)n(C)c1=O | 7.5* | 3 | -0.009 | 1 | 1.2 | -18 | -45
CCc1ccc2c(CC(=O)Nc3nnc(C4CC4)s3)coc2c1 | x | x | x | x | 1.2 | x | x
COc1cccc(CNn2c(-c3cccc(C)c3)nc3ccccc3c2=O)c1O | 8.6* | -11 | -1.2 | -10 | 1.1 | u | -43
CCc1ccc(-c2cn3nc(C)c(C)nc3n2)cc1 | 7.3* | -81 | 1.3 | -86 | 0 | 89* | 39
CC(Sc1nc(-c2ccccc2)nc2c1COC(C)(C)C2)C(=O)N1CCOCC1 (configuration not stated) | x | x | x | x | 1 | x | x
CCC(=O)Oc1ccc(/C(CC)=C(\CC)c2ccc(OC(=O)CC)cc2)cc1 | 0.25 | 0 | 0.085 | 3 | 1.1 | x | x
O=C1NC(c2ccco2)Nc2sc3c(c21)CCN(Cc1ccccc1)C3 (configuration not stated) | 17* | -9 | -17* | 20 | 1.1 | 33 | 21
COc1ccc(-c2cc(-c3ccc(Br)cc3)nc3ncnn23)cc1OC | x | x | x | x | 1 | x | x
CSc1nc2ccc(S(=O)(=O)Nc3c(C)n(C)n(-c4ccccc4)c3=O)cc2s1 | 6.1* | 3 | -2.8* | -6 | 1 | u | -87
Cc1cc(O)c(/C=N/c2ccccn2)c(=O)o1 | -0.81 | -9 | 0.57 | -13 | 1 | x | x
CCCCC1CCC(c2nc(-c3cccnc3)no2)CC1 (configuration not stated) | 0.38 | 18 | 1.4 | -2 | 1.1 | x | x
Cc1nc2nc(-c3ccco3)[nH]n2c(=O)c1Cc1ccccc1 | 3.6* | 6 | 1.1 | -7 | x | -10 | -27
